Measurements taken from ChEMBL document CHEMBL3785031, “Discovery of small-molecule nonpeptide antagonists of nociceptin/orphanin FQ receptor: The studies of design, synthesis, and structure-activity relationships for (4-arylpiperidine substituted-methyl)-[bicyclic (hetero)cycloalkanobenzene] derivatives” (Eur J Med Chem, 2016).

How the values were obtained:
[1] = molecular target: Mu-type opioid receptor (Homo sapiens, UniProt P35372); assay: Displacement of [3H]DAMGO from human mu opioid receptor expressed in CHOK1 cells after 45 mins by scintillation proximity assay; type: cell-based, CHO-K1
[2] = molecular target: T1, Nociceptin receptor (Homo sapiens, UniProt P41146); assay: Antagonist activity at human NOP receptor expressed in HEK293 cells assessed as inhibition of N/OFQ-induced [35S]GTPgammaS binding after 1.5 hrs by scintillation proximity assay; type: functional, cell-based
In short: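 Membranes from HEK-293 cells expressing hNOP receptor were incubated 1.5 h at 25 °C with 10 nM N/OFQ, 400 pM [35S]GTPγS, 5 μM GDP and WGA-SPA beads. Buffer was 20 mM HEPES, 100 mM NaCl, 5 mM MgCl2 and 1 mM EDTA, pH 7.4. Six compound concentrations from 0.1 nM to 10 μM were run in duplicate. Basal binding was measured without ligands; NSB with 10 μM unlabeled GTPγS. Read by scintillation counting; IC50 derived.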

[3] = test system: HEK293; assay: Selectivity ratio of Ki for human mu opioid receptor expressed in CHOK1 cells to Ki for human NOP receptor expressed in HEK293 cells; type: cell-based
[4] = Half life in human liver microsomes at 1 uM by HPLC-MS/MS analysis; type: ADME
In short: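 Substrate at 1.0 μM was incubated at 37 °C in pooled human liver microsomes (1.0 mg/mL protein) with 3.3 mM MgCl2, 0.1 M NaKHPO4 (pH 7.4) and an NADPH-regenerating system.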

[5] = molecular target: Voltage-gated inwardly rectifying potassium channel KCNH2 (Homo sapiens, UniProt Q12809); assay: Displacement of [3H]dofetilide from human ERG channel expressed in HEK293 cells after 60 mins by liquid scintillation counting method; type: cell-based
[6] = molecular target: T1, Nociceptin receptor; assay: Displacement of [3H]N/OFQ from human NOP receptor expressed in HEK293 cells after 45 mins by scintillation proximity assay; type: cell-based
In short: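 HEK-293 membranes bearing recombinant hNOP receptor (8.3 μg) were incubated at 25 °C for 45 min with 0.4 nM [3H]N/OFQ and WGA-SPA beads. Buffer was 50 mM HEPES, pH 7.4, with 10 mM MgCl2 and 1 mM EDTA. Six concentrations, 10⁻¹¹–10⁻⁵ M, were run in duplicate; NSB with 1 μM N/OFQ. IC50 by nonlinear regression; Ki = IC50/(1+[L]/KD), KD 0.135 nM.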

[7] = molecular target: hERG (KCNH2) (Homo sapiens, UniProt Q12809); assay: Displacement of [3H]dofetilide from human ERG channel expressed in HEK293 cells at 1 uM after 60 mins by liquid scintillation counting method; type: cell-based; details: HEK293 cells that express hERG, probe [3H]dofetilide
Chain of hERG (KCNH2) (Q12809 whole entry): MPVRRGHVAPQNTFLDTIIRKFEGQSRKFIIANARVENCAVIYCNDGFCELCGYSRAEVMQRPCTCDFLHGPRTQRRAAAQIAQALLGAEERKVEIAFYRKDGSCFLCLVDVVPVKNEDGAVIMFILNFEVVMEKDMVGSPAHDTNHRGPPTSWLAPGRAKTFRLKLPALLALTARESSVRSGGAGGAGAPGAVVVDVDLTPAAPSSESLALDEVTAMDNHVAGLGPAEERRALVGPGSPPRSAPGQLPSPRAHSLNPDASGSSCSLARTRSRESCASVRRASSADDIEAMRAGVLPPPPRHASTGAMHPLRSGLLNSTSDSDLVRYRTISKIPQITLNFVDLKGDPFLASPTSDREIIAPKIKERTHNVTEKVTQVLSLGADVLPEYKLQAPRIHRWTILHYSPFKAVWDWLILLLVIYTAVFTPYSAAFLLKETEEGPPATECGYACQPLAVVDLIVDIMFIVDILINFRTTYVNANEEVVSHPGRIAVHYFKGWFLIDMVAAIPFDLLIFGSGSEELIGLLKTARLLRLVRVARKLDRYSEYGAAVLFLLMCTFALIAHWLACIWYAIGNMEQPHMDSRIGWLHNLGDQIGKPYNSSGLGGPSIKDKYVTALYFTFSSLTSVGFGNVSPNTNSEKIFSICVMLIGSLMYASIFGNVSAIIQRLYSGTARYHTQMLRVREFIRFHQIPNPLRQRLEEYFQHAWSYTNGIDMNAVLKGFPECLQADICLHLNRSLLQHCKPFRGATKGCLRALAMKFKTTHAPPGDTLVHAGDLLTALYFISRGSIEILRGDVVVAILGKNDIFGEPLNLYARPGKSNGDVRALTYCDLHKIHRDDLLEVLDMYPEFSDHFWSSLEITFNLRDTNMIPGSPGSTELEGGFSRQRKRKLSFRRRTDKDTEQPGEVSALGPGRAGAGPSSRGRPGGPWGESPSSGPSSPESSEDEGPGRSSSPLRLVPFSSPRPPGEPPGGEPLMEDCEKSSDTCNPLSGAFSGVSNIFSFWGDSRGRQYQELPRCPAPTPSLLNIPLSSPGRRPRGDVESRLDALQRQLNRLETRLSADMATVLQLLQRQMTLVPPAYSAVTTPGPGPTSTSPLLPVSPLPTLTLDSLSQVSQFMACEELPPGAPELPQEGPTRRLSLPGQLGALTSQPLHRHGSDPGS

T1 sequence (P41146 whole entry): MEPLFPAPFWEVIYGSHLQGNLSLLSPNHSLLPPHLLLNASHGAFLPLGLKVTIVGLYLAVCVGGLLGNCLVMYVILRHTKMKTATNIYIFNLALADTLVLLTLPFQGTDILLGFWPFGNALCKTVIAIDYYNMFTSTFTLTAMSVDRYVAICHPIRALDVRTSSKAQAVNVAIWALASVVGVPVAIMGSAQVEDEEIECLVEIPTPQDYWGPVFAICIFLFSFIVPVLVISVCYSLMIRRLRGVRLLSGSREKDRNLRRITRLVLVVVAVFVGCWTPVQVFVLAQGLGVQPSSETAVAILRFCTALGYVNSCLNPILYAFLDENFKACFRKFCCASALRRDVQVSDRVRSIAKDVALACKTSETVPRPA
Chain of Mu-type opioid receptor (P35372 whole entry): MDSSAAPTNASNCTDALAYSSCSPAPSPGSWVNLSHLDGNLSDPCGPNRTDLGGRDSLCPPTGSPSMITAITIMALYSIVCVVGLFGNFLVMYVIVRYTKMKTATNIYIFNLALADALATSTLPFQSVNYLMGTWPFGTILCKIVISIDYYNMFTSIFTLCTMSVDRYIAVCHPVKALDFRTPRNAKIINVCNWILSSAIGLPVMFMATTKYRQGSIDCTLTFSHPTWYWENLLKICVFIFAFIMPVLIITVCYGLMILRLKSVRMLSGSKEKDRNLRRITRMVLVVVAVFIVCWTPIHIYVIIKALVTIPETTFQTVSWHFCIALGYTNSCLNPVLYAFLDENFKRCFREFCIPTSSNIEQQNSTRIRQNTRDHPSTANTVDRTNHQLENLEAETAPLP
Chain of Voltage-gated inwardly rectifying potassium channel KCNH2 (Q12809 whole entry): as the sequence (Q12809 whole entry) above

| Structure (SMILES) | Ki [1] [µM] | IC50 [2] [µM] | Ratio Ki [3] | half-life at 1 µM [4] [min] | IC50 [5] [µM] | Ki [6] [µM] | inhibition at 1 h, 1 µM [7] [%] |
| --- | --- | --- | --- | --- | --- | --- | --- |
| c1ccc2c(c1)CC(CN1CCC3(CCc4ccccc43)CC1)CO2 (stereo not drawn) | 0.0491 | 0.122 | 8.69 | 3.1 | 1.5 | 0.00565 |  |
| c1ccc2c(c1)CNC(CN1CCC3(CCc4ccccc43)CC1)C2 (stereo not drawn) | 0.225 | 0.248 | 26.5 | 6.6 | > 1.5 | 0.0085 |  |
| Cc1cc(F)ccc1C1CCN(CC2Cc3ccccc3CN2)CC1 (stereo not drawn) | 0.342 | 0.0588 | 96.1 | 6.9 | 0.2 | 0.00356 |  |
| Oc1ccc2c(c1)CC(CN1CCC3(CCc4ccccc43)CC1)NC2 (stereo not drawn) | 0.392 | 0.227 |  | 18 |  | 0.0102 |  |
| CN1C(=O)c2ccccc2CC1CN1CCC2(CCc3ccccc32)CC1 (stereo not drawn) | 0.231 |  | < 0.924 |  | 6.96 | > 0.25 |  |
| NC(=O)N1Cc2ccccc2CC1CN1CCC2(CCc3ccccc32)CC1 (stereo not drawn) | 0.108 |  | 5.97 |  |  | 0.0181 |  |
| Oc1ccc(Cl)c2c1CNC(CN1CCC3(CCc4ccccc43)CC1)C2 (stereo not drawn) | 0.0688 | 0.0213 |  | 15.3 |  | 0.0022 |  |
| CC(=O)N1Cc2ccccc2CC1CN1CCC2(CCc3ccccc32)CC1 (stereo not drawn) | 0.0744 |  | 2.5 |  | 0.5 | 0.0298 |  |
| Oc1cccc2c1CNC(CN1CCC3(CCc4ccccc43)CC1)C2 (stereo not drawn) | 0.288 | 0.0539 | 120 | 12.2 | 0.94 | 0.0024 |  |
| Cc1cc(F)ccc1C1CCN(CC2Cc3c(Cl)ccc(O)c3CN2)CC1 (stereo not drawn) | > 0.45 | 0.0287 | > 143 | 21.6 | 0.97 | 0.00303 |  |
| Oc1ccc(Br)c2c1CNC(CN1CCC3(CCc4ccccc43)CC1)C2 (stereo not drawn) | 0.139 | 0.0351 |  | 9.6 |  | 0.00174 |  |
| CN1Cc2ccccc2CC1CN1CCC2(CCc3ccccc32)CC1 (stereo not drawn) | 0.0582 |  | 3.08 |  |  | 0.0189 |  |
| O=C(C1Cc2ccccc2CN1)N1CCC2(CCc3ccccc32)CC1 (stereo not drawn) | > 0.45 |  |  |  |  | > 0.25 |  |
| c1ccc2c(c1)CCC(CN1CCC3(CCc4ccccc43)CC1)C2 (stereo not drawn) | 0.289 | 0.683 | 52.1 |  |  | 0.00555 | 71 |
